Test results as given in publication PMC7927141 (Molecular Pharmaceutics, 2021).
Like-named read-outs stand apart in the source and are kept apart here.

What was measured:
[1] = tested on: cancer cells (Neuro2A, EGI-1, TFK-1, Mz-ChA-1); assay: Association and uptake by flow cytometry and confocal microscopy; type: cell-based; settings: 20 μM, flow cytometry
In short: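 5 × 10^5 cells/well, grown 18 h. Medium replaced by nonsupplemented medium containing 20 μM test compound, free (0.4% DMSO final) or micelle-loaded, or Cy5-labelled micelles at 0.3 mg/mL. Incubated 1 or 4 h, rinsed twice with PBS, trypsinized, analysed by flow cytometry. Confocal imaging on coverslips after 0.5, 1 and 4 h at 37 °C, excitation 405/633 nm.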

[2] = tested on: Neuro2A cells; assay: In vitro cytotoxicity, SRB total protein assay, Neuro2A; type: cell-based, murine
In short: (§1)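 Cells grown in RPMI 1640 with 10% FBS, penicillin/streptomycin and 2 mM L-glutamine at 37 °C, 5% CO2. Seeded at 5 × 10^4 cells/well and cultured 24 h. Then exposed 24, 48 or 72 h to free test compound (DMSO, 0.4% v/v final) or micelle-loaded test compound in HBS, 0–200 μM; HBS controls. After PBS wash, SRB total protein read at 564 nm, normalized to control. IC50 from sigmoidal variable-slope nonlinear regression.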

[3] = tested on: EGI-1 cells; assay: In vitro cytotoxicity, SRB total protein assay, EGI-1; type: cell-based; settings: Homo sapiens
In short: as §1

[4] = tested on: Mz-ChA-1 cells; assay: In vitro cytotoxicity, SRB total protein assay, Mz-ChA-1; type: cell-based, human
In short: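 Mz-ChA-1 cells in RPMI 1640 with 10% FBS, penicillin/streptomycin and 2 mM L-glutamine at 37 °C, 5% CO2. Seeded at 25 × 10^4 cells/well for slow growth, cultured 24 h. Then 24, 48 or 72 h with free test compound (DMSO, 0.4% v/v final) or micelle-encapsulated test compound in HBS, 0–200 μM; HBS-treated controls. PBS wash, SRB protein stain, absorbance 564 nm, viability versus control. IC50 by sigmoidal variable-slope curve fit.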

[5] = tested on: Sk-ChA-1 cells; assay: In vitro cytotoxicity, SRB total protein assay, Sk-ChA-1; type: cell-based; settings: Homo sapiens
In short: as §1

[6] = tested on: TFK-1 cells; assay: In vitro cytotoxicity, SRB total protein assay, TFK-1; type: cell-based; settings: Homo sapiens
In short: as §1

[7] = Circulation kinetics of Cy7-labeled curcumin micelles in mice; type: in vivo, BALB/c mice
In short: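 Female mice received 9% (w/w) curcumin-loaded Cy7-labelled mPEG-b-p(HPMA-Bz) micelles i.v. (500 mg polymer/kg, 100–200 μL). EDTA blood was drawn submandibularly at 1 min (set as 100% dose), 10 min and 1 h, and by cardiac puncture at 4 and 24 h. Plasma was ACN-extracted (1:4) and assayed for curcumin by C18 RP-HPLC at 425/254 nm. Parameters came from two-compartmental analysis.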

[8] = Biodistribution of Cy7-labeled curcumin micelles in mice; type: in vivo, BALB/c mice; settings: 4 and 24 h post-administration, iv 50 mg curcumin/kg in micelles
[9] = cited from earlier work
[10] = tested on: different types of cancer cell lines; settings: cited from earlier work
[11] = read-out: IC50 after 48 and 72 h
[12] = female, BALB/c, mouse, plasma, iv, 7.8 mg/kg
[13] = iv, 50 mg curcumin/kg, two-compartmental

- t1/2α relative to that reported for free curcumin ([7]; curcumin after iv curcumin-loaded micelles vs literature free curcumin): ~5 times
- AUC(0-inf) [7, 12]: 319 µg·h/mL
- clearance [7, 12]: 2.62 mL/min/kg
- initial phase t1/2α ([7]; iv, 50 mg curcumin/kg as curcumin-loaded micelles): 6.7 min
- V1 [7, 13]: 0.086 L/kg
- V2 [7, 13]: 0.344 L/kg
- loaded curcumin eliminated during the first hour ([7]; iv, 50 mg/kg curcumin in micelles): 90%
- curcumin concentration in the different organs [8]: 0.2–3 μg/g tissue
SMILES: COc1cc(/C=C/C(=O)CC(=O)/C=C/c2ccc(O)c(OC)c2)ccc1O [free curcumin, curcumin]
- time of incubation until intracellular detection [1]: ≤ 1 h
- IC50 ([2]; 24 h exposure): 83.8 ± 13.5 µM
- IC50 ([2]; Mus musculus, N2a, 24 h, 24 h exposure): 84 µM
- IC50 ([2]; Mus musculus, N2a, 48 h, 48 h exposure): 15.6 ± 0.8 µM
- IC50 ([2]; Mus musculus, N2a, 72 h, 72 h exposure): 23.3 ± 1.2 µM
- IC50 ([3]; EGI-1, 24 h): 21.7 ± 0.5 µM
- IC50 ([3]; EGI-1, 48 h): 18.2 ± 0.3 µM
- IC50 ([3]; EGI-1, 72 h): 19.1 ± 0.3 µM
- IC50 ([3]; EGI-1, read-out: IC50 after 48 and 72 h): ~20 µM
- IC50 ([4]; Homo sapiens, 24 h, Mz-ChA-1, 24 h exposure): 48 µM
- IC50 ([4]; Homo sapiens, 48 h, Mz-ChA-1, 48 h exposure): 38.4 ± 1.4 µM
- IC50 ([4]; Homo sapiens, 72 h, Mz-ChA-1, 72 h exposure): 37.8 ± 1.1 µM
- IC50 ([4]; Mz-ChA-1, 24 h exposure): 47.6 ± 1.6 µM
- IC50 ([5]; 24 h): 33.9 ± 1.3 µM
- IC50 ([5]; 48 h): 21.5 ± 0.4 µM
- IC50 ([5]; 72 h): 21.3 ± 0.4 µM
- IC50 [5, 11]: ~20 µM
- IC50 ([6]; 24 h): 27.7 ± 0.9 µM
- IC50 ([6]; 48 h): 20.1 ± 0.9 µM
- IC50 ([6]; 72 h): 17.5 ± 0.5 µM
- IC50 [6, 11]: ~20 µM
- AUC ([9]; 50 mg/kg in mice, noncompartmental analysis, ref 63 (Gao et al.)): 60.3 µg·h/mL
- normalized AUC ([9]; two studies): 1.2 (μg·h/mL)/(mg/kg)
- IC50 ([10]; read-out: IC50 mean ± SD): 21 ± 17 µM
- IC50 ([10]; read-out: IC50 range): 1 to 100 µM
